# Source: PubChem
# Rows were chosen to be rich in hits. Some 2.5% of all compounds tested hit in one or more screens of this group.
# SENP8 block-1: human SENP8 protease inhibitors, primary screen, biochemical, fluorescence, Nedd8 protein substrate, uHTS; recombinant SENP8; inhibition, % at 20 µM; hit rate 0.64% among 360,000; in the data active = inhibition mostly above about 40%, no sharp cut-off; inactive = mostly below about 27%
# Target sequence (Q96LD8 whole entry, looked up): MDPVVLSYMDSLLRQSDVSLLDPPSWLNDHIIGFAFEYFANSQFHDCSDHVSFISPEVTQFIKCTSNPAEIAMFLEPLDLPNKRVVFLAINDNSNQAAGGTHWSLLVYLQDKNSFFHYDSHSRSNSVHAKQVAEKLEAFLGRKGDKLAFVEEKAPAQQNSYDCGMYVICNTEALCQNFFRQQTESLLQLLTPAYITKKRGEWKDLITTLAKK
# SENP1 FRET inh: human SENP1 catalytic domain inhibitors, primary screen, biochemical, FRET, uHTS; Sentrin-specific protease 1 (Homo sapiens), Q9P0U3; recombinant SENP1 catalytic domain, CyPet-SUMO1-YPet FRET cleavage; inhibition, % at 10 µM; hit rate 0.21% among 360,000; AID 624204, 2012;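 active = inhibition at least 30% at 10 µM, raw YFP signal under a set limit, fluorescence ratio 0.5 to 1.5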
# Target sequence (Q9P0U3 419-644 limits assumed): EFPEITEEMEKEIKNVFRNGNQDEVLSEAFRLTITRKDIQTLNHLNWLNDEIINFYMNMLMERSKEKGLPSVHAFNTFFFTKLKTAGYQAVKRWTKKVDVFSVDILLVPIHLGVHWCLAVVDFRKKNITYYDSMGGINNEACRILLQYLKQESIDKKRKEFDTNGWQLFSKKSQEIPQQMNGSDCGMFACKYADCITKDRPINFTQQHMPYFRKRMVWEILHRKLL
#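 material = recombinant human SENP1 catalytic domain, His6-tagged | quantity = 20 pM enzyme | reagent = 25 nM SUMO1 FRET substrate | compound dosing = 10 µM single point, 0.5% DMSO | timing = 50 min enzyme reaction, room temperature, light-protected | detection = FRET, CFP and YFP emission | control set = no-enzyme low, enzyme-DMSO high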
# SENP8 block-2: SENP8 protease inhibitors, primary screen, biochemical, luminescence. AID 2540, 2010. Sentrin-specific protease 8 (Homo sapiens), Q96LD8. inhibition, % at 10 µM. purified SENP8, Z-RLRGG-aminoluciferin cleavage. hit rate 1.2% among 330,000; in the data active = inhibition above about 50%
# SENP6 block: SENP6 protease inhibitors, primary screen, biochemical, luminescence, uHTS; Sentrin-specific protease 6 (Homo sapiens), Q9GZR1; Recombinant SENP6 catalytic domain, aminoluciferin luminescence; inhibition, % at 10 µM; hit rate 1.8% among 330,000;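 active = inhibition above about 50% at the single tested dose, limit read from the data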
# SENP7 block: SENP7 protease inhibitors, primary screen, biochemical, luminescence, uHTS. recombinant SENP7, Z-RLRGG-aminoluciferin luminescence, 40 min. hit rate 1.5% among 330,000. Sentrin-specific protease 7 (Homo sapiens), Q9BQF6. inhibition, % at 5 µM;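 active = inhibition above about 50% at the single test dose, limit read from the data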
# SENP8 inh conf: human SENP8 protease inhibitors, confirmation, biochemical, Nedd8 protein substrate, single concentration; purified SENP8, Nedd8-AMC/pro-Nedd8 cleavage fluorescence, 30 min; shares compounds with SENP8 block-1; hit rate 15% among 1,400; inhibition, % at 25 µM; in the data active = inhibition mostly above about 39%, no sharp cut-off; inactive = mostly below about 34%
# Hits are given with their value; n = inactive; x = not tested or not shown.
SMILES,SENP8 block-1,SENP1 FRET inh,SENP8 block-2,SENP6 block,SENP7 block,SENP8 inh conf
O=C(COC(=O)c1cccnc1Nc1ccccc1F)NC1CC1,n,n,n,n,n,x
CC(=O)N1CCc2cc(S(=O)(=O)NCCC(=O)NC3CCCCCC3)ccc21,n,n,n,n,n,x
Cc1oc2cc([N+](=O)[O-])c(O)c([N+](=O)[O-])c2c1C(=O)c1ccc(Cl)cc1,42.3,n,n,n,n,n
CC(C)OC(=O)CSc1nc(Cc2cccs2)nc2ccccc12,n,n,n,n,n,x
O=C1CC(c2ccc(O)cc2)Oc2cc(O)ccc21 (centres undefined),51.1,n,n,n,n,n
O=C1OC2(CCCCC2)OC(=O)C1=CNc1ccc2c(c1)OCO2,n,n,n,n,n,x
COc1cc(OC)c(-c2nc3ccccc3s2)cc1OC,n,n,n,n,n,x
CCn1c(SCc2cccc(C(=O)O)c2)nnc1-c1ccccc1,48,n,n,n,n,n
CN1CCC2(CC1)N=C(c1ccc(F)cc1)C(=S)N2C(=O)c1ccc(C(C)(C)C)cc1,53,n,n,n,n,n
COc1ccc(C2CC(=O)Oc3cc(C)c(Cl)c(C)c32)cc1 (centres undefined),n,n,x,x,n,x
CN1C=CC(=C2C(=O)c3ccccc3C2=O)C=C1,x,x,n,n,n,x
C=CCOc1ccc(Br)cc1/C=C1\NC(=S)N(C(C)=O)C1=O,n,n,n,n,n,x
CC1(C)C=C2C(=NN(c3ccccc3)C(N)=C2C#N)CO1,53.5,n,n,n,n,97.0
CC(=O)Nc1ccc(-n2nnnc2SCC(=O)Nc2cccc(NC(=O)c3ccco3)c2)cc1,n,n,n,n,n,x
Cn1c2ccccc2c2nnc(NN)nc21,77,n,n,n,n,38
CC1=C(SCCC#N)S/C(=C2\SC(C)=C(SCCC#N)S2)S1,45.5,n,n,n,n,69.3
C[C@@H](OC(=O)c1[nH]cnc1C(=O)N1CCc2ccccc2C1)c1ccccc1,52.5,n,n,n,n,85.7
COc1ccc(OC)c(S(=O)(=O)N2CCC(C(=O)N3CCc4ccccc4C3)CC2)c1,44,n,n,n,n,n
Cc1cccc(NC(=O)Cc2ccc(F)cc2)c1,42,n,n,n,n,n
O=C1c2ccccc2-c2cccnc21,n,n,n,n,n,x
CCOC(=O)C1CCN(C(=O)Nc2ccc3oc(C)nc3c2)CC1,46,n,n,n,n,n
COC/C=C/C1=CC2=CC(=O)C(C)(OC(=O)c3cnc4ccccc4n3)C(=O)C2=CN1CCCOC(C)C (centres undefined),44,n,n,n,n,n
N#CC1=C(N)Oc2c(oc(CO)cc2=O)C1c1ccsc1 (centres undefined),n,n,n,n,n,x
O=c1[nH]n2c(=O)c3c([nH]c2c1N=Nc1cccc(C(F)(F)F)c1)CCCC3,56.0,n,n,n,n,n
COc1cc(O)c2c(c1)OC(c1ccc(O)cc1)CC2=O (centres undefined),73.8,n,n,n,n,n
SMILES,SENP8 block-1,SENP1 FRET inh,SENP8 block-2,SENP6 block,SENP7 block,SENP8 inh conf
O=C(c1ccc2c(c1)OCO2)N1CCCC1,n,n,n,n,n,x
CC[C@H](CO)Oc1cc(NCc2cccc(N)c2)c2ncn(C(C)C)c2c1,55.7,n,x,x,x,86.8
COc1cc(OC)c(NC(=O)[C@@H]2CCC(=O)N2C2OC(=O)c3c2ccc(OC)c3OC)cc1Cl (some centres undefined),51.2,n,n,n,n,n
O=[N+]([O-])c1ccc(-[n+]2ccc3ccccc3c2)c([N+](=O)[O-])c1,46,n,n,n,n,n
CC(Sc1ccccc1)C(=O)NCC(c1ccco1)N1CCCCC1 (centres undefined),n,n,n,n,n,x
O=C(O)c1ccc2c(c1)S(=O)(=O)c1cc(N3CCN(c4ncccn4)CC3)ccc1C2=O,n,n,x,x,x,x
NS(=O)(=O)c1ccc(N/N=C/c2ccc[nH]2)c([N+](=O)[O-])c1,35.2,n,n,n,n,n
O=C(N/N=C/C=C/c1ccc2c(c1)OCO2)C(O)c1ccccc1 (centres undefined),n,n,n,n,n,x
Cc1ccc(NC(=O)c2sc(N)nc2-c2ccc([N+](=O)[O-])cc2)c(C)c1,45.0,n,n,n,n,n
